ChEMBL document CHEMBL5634209, “Computational design, synthesis, and assessment of 3-(4-(4-(1,3,4-oxadiazol-2-yl)-1H-imidazol-2-yl)phenyl)-1,2,4-oxadiazole derivatives as effective epidermal growth factor receptor inhibitors: a prospective strategy for anticancer therapy” (RSC Med Chem, 2024)

How the values were obtained:
PC-3 = assay: Antiproliferative activity against human PC-3 cells assessed as reduction in cell viability measured after 48 hrs by MTT assay; assay type: functional, cell-based; settings: PC-3, 48 h
In short: (§1)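 Cells were grown at 37 °C in 5% CO2 in medium with 10% FBS: RPMI-1640 for A549, DU-145 and HepG2, and DMEM/F12 for PC-3. They were seeded at 5×10^3/well. At 70–80% confluence they were exposed to a concentration range diluted from a 60 mM DMSO stock for 48 h at 37 °C, with 0.1% DMSO as vehicle. MTT 5 mg/mL stock was added for 4 h, formazan dissolved in DMSO, A570 read, and % inhibition calculated against control. IC50 was taken from the concentration series.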

A549 = assay: Antiproliferative activity against human A549 cells assessed as reduction in cell viability measured after 48 hrs by MTT assay; assay type: functional, cell-based; settings: A549, 48 h; in short: as §1
HepG2 = assay: Antiproliferative activity against human HepG2 cells assessed as reduction in cell viability measured after 48 hrs by MTT assay; assay type: functional, cell-based; settings: HepG2, 48 h; in short: as §1
DU-145 = assay: Antiproliferative activity against human DU-145 cells assessed as reduction in cell viability measured after 48 hrs by MTT assay; assay type: functional, cell-based; settings: DU-145, 48 h; in short: as §1
[1] = Cytotoxicity against African green monkey Vero cells assessed as reduction in cell viability measured after 48 hrs by MTT assay; assay type: toxicity, cell-based; settings: African green monkey (Chlorocebus sabaeus)
[2] = Selectivity index, ratio of IC50 for cytotoxicity against African green monkey Vero cells to IC50 for antiproliferative activity against human PC-3 cells; assay type: toxicity, cell-based; settings: Vero cells versus PC-3 cells, read-out: Ratio IC50
[3] = Selectivity index, ratio of IC50 for cytotoxicity against African green monkey Vero cells to IC50 for antiproliferative activity against human A549 cells; assay type: toxicity, cell-based; settings: Vero cells versus A549 cells, read-out: Ratio IC50
[4] = Selectivity index, ratio of IC50 for cytotoxicity against African green monkey Vero cells to IC50 for antiproliferative activity against human HepG2 cells; assay type: toxicity, cell-based; settings: Vero cells versus HepG2 cells, read-out: Ratio IC50
[5] = Selectivity index, ratio of IC50 for cytotoxicity against African green monkey Vero cells to IC50 for antiproliferative activity against human DU-145 cells; assay type: toxicity, cell-based; settings: Vero cells versus DU-145 cells, read-out: Ratio IC50
[6] = target: Epidermal growth factor receptor (Homo sapiens, UniProt P00533); assay: Inhibition of wild type EGFR (unknown origin) incubated for 40 mins by Kinase Glo Max reagent based luminescence analysis
[7] = target: Epidermal growth factor receptor (Homo sapiens, UniProt P00533, T790M); assay: Inhibition of EGFR T790M mutant (unknown origin) incubated for 40 mins by Kinase Glo Max reagent based luminescence analysis
Sequence of Epidermal growth factor receptor (Homo sapiens, UniProt P00533, T790M) (P00533 25-1210 T790M limits assumed): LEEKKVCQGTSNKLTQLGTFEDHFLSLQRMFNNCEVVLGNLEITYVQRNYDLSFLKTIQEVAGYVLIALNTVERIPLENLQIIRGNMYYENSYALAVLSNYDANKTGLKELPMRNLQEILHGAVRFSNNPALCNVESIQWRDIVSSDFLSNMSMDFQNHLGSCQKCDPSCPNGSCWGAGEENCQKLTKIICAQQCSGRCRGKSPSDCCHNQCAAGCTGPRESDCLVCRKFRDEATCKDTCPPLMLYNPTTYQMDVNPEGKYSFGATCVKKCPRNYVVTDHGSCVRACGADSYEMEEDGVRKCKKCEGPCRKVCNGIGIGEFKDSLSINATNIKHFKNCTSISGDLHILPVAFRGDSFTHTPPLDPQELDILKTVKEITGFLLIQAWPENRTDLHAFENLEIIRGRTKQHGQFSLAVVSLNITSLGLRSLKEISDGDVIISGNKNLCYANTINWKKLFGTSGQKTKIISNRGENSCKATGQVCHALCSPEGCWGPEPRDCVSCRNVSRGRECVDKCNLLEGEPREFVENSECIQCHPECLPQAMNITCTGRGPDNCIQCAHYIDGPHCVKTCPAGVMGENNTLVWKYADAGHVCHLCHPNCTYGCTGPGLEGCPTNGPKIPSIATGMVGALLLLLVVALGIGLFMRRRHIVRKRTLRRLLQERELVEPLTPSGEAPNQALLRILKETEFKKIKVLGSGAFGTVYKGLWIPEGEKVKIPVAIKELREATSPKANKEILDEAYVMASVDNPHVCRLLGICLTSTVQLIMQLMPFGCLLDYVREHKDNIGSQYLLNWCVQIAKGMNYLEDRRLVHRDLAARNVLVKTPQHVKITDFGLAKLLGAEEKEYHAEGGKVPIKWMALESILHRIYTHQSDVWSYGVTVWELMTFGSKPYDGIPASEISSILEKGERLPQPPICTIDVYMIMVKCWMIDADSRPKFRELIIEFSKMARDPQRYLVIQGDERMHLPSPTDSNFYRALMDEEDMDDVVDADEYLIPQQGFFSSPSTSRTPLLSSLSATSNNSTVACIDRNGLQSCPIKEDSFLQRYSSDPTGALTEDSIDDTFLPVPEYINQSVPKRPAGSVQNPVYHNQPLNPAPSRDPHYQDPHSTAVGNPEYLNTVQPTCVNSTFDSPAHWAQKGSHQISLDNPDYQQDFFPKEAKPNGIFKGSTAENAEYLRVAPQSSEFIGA

Sequence of Epidermal growth factor receptor (Homo sapiens, UniProt P00533) (P00533 whole entry): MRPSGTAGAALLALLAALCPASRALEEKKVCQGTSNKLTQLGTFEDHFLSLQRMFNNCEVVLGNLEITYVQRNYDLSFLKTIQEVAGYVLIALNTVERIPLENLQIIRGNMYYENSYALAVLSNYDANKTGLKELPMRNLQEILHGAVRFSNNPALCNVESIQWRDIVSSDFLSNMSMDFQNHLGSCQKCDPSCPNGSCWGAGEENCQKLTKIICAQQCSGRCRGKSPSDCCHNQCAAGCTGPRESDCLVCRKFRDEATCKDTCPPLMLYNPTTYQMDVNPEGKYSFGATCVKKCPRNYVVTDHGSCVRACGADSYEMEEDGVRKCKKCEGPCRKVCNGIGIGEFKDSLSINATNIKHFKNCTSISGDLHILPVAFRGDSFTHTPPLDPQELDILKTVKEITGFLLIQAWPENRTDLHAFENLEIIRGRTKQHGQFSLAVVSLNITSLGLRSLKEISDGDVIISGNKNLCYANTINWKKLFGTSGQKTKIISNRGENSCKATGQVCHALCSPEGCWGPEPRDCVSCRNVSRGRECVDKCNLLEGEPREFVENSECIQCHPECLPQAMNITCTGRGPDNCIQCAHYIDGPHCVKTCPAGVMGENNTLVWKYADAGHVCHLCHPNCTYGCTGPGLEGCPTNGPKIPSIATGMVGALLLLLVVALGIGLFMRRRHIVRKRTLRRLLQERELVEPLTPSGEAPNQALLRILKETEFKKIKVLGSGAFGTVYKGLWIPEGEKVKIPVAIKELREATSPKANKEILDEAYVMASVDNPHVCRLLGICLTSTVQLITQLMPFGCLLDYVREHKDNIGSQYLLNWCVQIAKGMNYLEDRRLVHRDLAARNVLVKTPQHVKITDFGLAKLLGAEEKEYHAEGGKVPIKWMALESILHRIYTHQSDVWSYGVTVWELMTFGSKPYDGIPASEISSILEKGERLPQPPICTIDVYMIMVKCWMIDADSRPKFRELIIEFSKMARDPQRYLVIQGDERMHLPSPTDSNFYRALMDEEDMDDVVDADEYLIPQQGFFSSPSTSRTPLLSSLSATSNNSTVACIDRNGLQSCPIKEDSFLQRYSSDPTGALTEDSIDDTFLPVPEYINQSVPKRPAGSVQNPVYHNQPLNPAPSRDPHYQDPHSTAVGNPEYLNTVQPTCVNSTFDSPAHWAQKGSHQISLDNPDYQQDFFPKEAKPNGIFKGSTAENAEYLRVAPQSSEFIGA

| Compound | IC50 (PC-3) [nM] | IC50 (A549) [nM] | IC50 (HepG2) [nM] | IC50 (DU-145) [nM] | IC50 at 48 h [1] [nM] | selectivity ratio [2] | selectivity ratio [3] | selectivity ratio [4] | selectivity ratio [5] | IC50 [6] [nM] | IC50 [7] [nM] |
| --- | --- | --- | --- | --- | --- | --- | --- | --- | --- | --- | --- |
| Cc1ccc(-c2nc(-c3ccc(-c4nc(-c5nnc(-c6ccncc6)o5)c[nH]4)cc3)no2)cc1 | 1870 | 2030 | 2120 | 2340 | > 15000 | 8.02 | 7.38 | 7.1 | 6.41 |  |  |
| COc1ccc(-c2nc(-c3ccc(-c4nc(-c5nnc(-c6ccncc6)o5)c[nH]4)cc3)no2)cc1 | 1290 | 1100 | 1240 | 1740 | > 16000 | 12.4 | 14.5 | 12.9 | 9.2 | 958 | 1190 |
| Clc1ccc(-c2nc(-c3ccc(-c4nc(-c5nnc(-c6ccncc6)o5)c[nH]4)cc3)no2)cc1 | 4580 | 4840 | 5780 |  | > 25000 | 5.46 | 5.16 | 4.32 |  |  |  |
| CN(C)c1ccc(-c2nc(-c3ccc(-c4nc(-c5nnc(-c6ccncc6)o5)c[nH]4)cc3)no2)cc1 | 2190 | 1980 | 1780 | 2490 | > 16000 | 7.3 | 8.08 | 9.03 | 6.42 |  |  |
| O=[N+]([O-])c1ccc(-c2nc(-c3ccc(-c4nc(-c5nnc(-c6ccncc6)o5)c[nH]4)cc3)no2)cc1 | 2230 |  | 5330 | 3810 | > 24000 | 8.96 |  | 4.5 | 6.29 |  |  |
| COc1cc([C@@H]2c3cc4c(cc3[C@@H](O[C@@H]3O[C@@H]5CO[C@@H](C)O[C@H]5[C@H](O)[C@H]3O)[C@H]3COC(=O)[C@H]23)OCO4)cc(OC)c1O [ETOPOSIDE] | 2390 | 3080 | 2110 | 1970 | > 25000 | 10.5 | 8.11 | 11.8 | 12.7 |  |  |
